Laboratory results published in ChEMBL document CHEMBL2385076, “Discovery of 2-((1H-benzo[d]imidazol-1-yl)methyl)-4H-pyrido[1,2-a]pyrimidin-4-ones as novel PKM2 activators” (Bioorg Med Chem Lett, 2013).
The source made the active and inactive calls. No cut-off for these calls is given here.

What was measured:
[1] = Intrinsic clearance in human liver microsomes; assay type: ADME, Microsome; conditions: read-out: CLH
[2] = system: SNU-182; assay: Antiproliferative activity against human SNU182 cells at 10 uM after 5 days; assay type: functional, cell-based
Summary of the method: (§1)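 Cells plated in Optimem-GlutaMax medium and cultured overnight before exposure to 10 µM compound. Viability measured with CytoTox-Glo after 5 days of treatment.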

[3] = biological target: T1, Pyruvate kinase PKM (Homo sapiens, UniProt P14618); assay: Activation of PKM2 in human Huh7 cells assessed as formation of enzyme tetramers; assay type: cell-based; conditions: Huh-7
Target sequence in this assay (P14618 2-531 limits assumed): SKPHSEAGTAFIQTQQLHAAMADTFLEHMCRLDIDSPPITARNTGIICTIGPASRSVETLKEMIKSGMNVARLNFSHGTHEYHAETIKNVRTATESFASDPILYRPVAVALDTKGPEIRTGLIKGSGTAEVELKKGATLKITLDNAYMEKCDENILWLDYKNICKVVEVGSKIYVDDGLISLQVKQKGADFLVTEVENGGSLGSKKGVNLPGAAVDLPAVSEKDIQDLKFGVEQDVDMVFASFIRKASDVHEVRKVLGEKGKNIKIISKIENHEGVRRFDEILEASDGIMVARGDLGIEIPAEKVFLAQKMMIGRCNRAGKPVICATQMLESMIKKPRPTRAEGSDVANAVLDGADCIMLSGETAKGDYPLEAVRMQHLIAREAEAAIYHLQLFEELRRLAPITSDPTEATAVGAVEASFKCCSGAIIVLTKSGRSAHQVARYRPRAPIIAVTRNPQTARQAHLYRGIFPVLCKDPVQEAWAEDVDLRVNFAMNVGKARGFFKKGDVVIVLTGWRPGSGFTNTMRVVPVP

[4] = biological target: Beta-2 adrenergic receptor (Homo sapiens) (UniProt P07550); assay: Binding affinity to human beta-2 adrenergic receptor by radioligand binding assay
Summary of the method: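 CEREP panel binding measured by displacement of an agonist radioligand.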

[5] = biological target: Proto-oncogene tyrosine-protein kinase Src (Homo sapiens) (UniProt P12931); assay: Inhibition of SRC (unknown origin)
[6] = biological target: T1, Pyruvate kinase PKM; assay: Activation of human PKM2 assessed as production of ATP at infinite concentration after 10 mins by lactate dehydrogenase-coupled enzyme assay relative to FBP
Summary of the method: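 Coupled to lactate dehydrogenase, NADH loss read as the drop in absorbance at 340 nm. Reaction: 2nM human PKM2 (cleaved N-term his, 1-531), 2 mM PEP, 0.35 mM NADH, 4 units/mL LDH in 50 mM Tris pH 7.5 with KCl and 5 mM MgCl2. Compound preincubated 10 minutes at 32 °C, then 0.5mM ADP starts the reaction. Duplicates; 10-point curves; asymptote max = % activation at infinite concentration.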
Target sequence in this assay (P14618 2-531 limits assumed): as above

[7] = Passive permeability from apical to basolateral side of dog RRCK cells; assay type: ADME, cell-based, Canis lupus familiaris, MDCKII-LE; conditions: MDCK, read-out: permeability
[8] = biological target: Mitogen-activated protein kinase kinase kinase kinase 4 (Homo sapiens) (UniProt O95819); assay: Inhibition of MAP4K4 (unknown origin)
[9] = biological target: RAC-alpha serine/threonine-protein kinase (Homo sapiens) (UniProt P31749); assay: Inhibition of AKT1 (unknown origin)
[10] = biological target: T1, Pyruvate kinase PKM; assay: Activation of PKM2 in human Snu182 cells assessed as extracellular acidification rate at 10 uM after 18 hrs; assay type: cell-based
Summary of the method: (§2)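 Snu182 cells seeded at 12k/well in RPMI with 10% FBS and 2 mM glutamine, cultured overnight, then given 10 µM compound for 18 h at 37°C, 5% CO2. Medium switched to XF DMEM with 5 mM glucose plus 10 µM compound; OCR and ECAR measured on a Seahorse XF96 analyzer.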
Target sequence in this assay (P14618 2-531 limits assumed): as above

[11] = biological target: CDK2/Cyclin A2 (Homo sapiens) (UniProt P24941+P20248); assay: Inhibition of CDK2/cyclin A (unknown origin); assay type: protein-complex assay
[12] = system: JHH2; assay: Antiproliferative activity against human JHH2 cells at 10 uM after 5 days; assay type: functional, cell-based; summary of the method: as §1
[13] = biological target: Cannabinoid receptor 1 (Homo sapiens) (UniProt P21554); assay: Binding affinity to cannabinoid CB1 receptor (unknown origin)
[14] = biological target: Angiopoietin-1 receptor (Homo sapiens) (UniProt Q02763); assay: Inhibition of Tie2 (unknown origin)
[15] = biological target: Adrenergic receptor alpha-1 (Homo sapiens) (UniProt P35348+P25100+P35368); assay: Binding affinity to alpha-1 adrenergic receptor (unknown origin) by radioligand binding assay
[16] = biological target: Sodium-dependent dopamine transporter (Homo sapiens) (UniProt Q01959); assay: Binding affinity to human dopamine transporter by radioligand binding assay
Summary of the method: (§3)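 CEREP panel binding measured by displacement of an antagonist radioligand.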

[17] = biological target: T1, Pyruvate kinase PKM; assay: Activation of PKM2 in human Huh7 cells assessed as production of pyruvate and ATP by fluorescence assay; assay type: cell-based, Huh-7
Summary of the method: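 Huh7 hepatocellular carcinoma cells were treated with compound and lysed, and the lysate was given PEP and ADP. The pyruvate formed was oxidized by pyruvate oxidase, and the fluorescence, proportional to pyruvate, was read as cellular pyruvate kinase activity.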

[18] = biological target: Serine/threonine-protein kinase Chk2 (Homo sapiens) (UniProt O96017); assay: Inhibition of CHEK2 (unknown origin)
[19] = biological target: Protein kinase C beta type (Homo sapiens) (UniProt P05771); assay: Inhibition of PRKCB2 (unknown origin)
[20] = biological target: cGMP-inhibited 3',5'-cyclic phosphodiesterase 3B (Homo sapiens) (UniProt Q13370); assay: Binding affinity to human PDE3B
[21] = biological target: Muscarinic acetylcholine receptor M1 (Homo sapiens) (UniProt P11229); assay: Binding affinity to human muscarinic M1 receptor by radioligand binding assay; summary of the method: as §3
[22] = biological target: Casein kinase II subunit alpha' (Homo sapiens) (UniProt P19784); assay: Inhibition of CSNK2A2 (unknown origin)
[23] = biological target: Serine/threonine-protein kinase Sgk1 (Homo sapiens) (UniProt O00141); assay: Inhibition of SGK (unknown origin)
[24] = biological target: Tyrosine-protein kinase JAK3 (Homo sapiens) (UniProt P52333); assay: Inhibition of JAK3 (unknown origin)
[25] = biological target: Epidermal growth factor receptor (Homo sapiens) (UniProt P00533); assay: Inhibition of EGFR (unknown origin)
[26] = biological target: Tyrosine-protein kinase ABL1 (Homo sapiens) (UniProt P00519); assay: Inhibition of ABL1 (unknown origin)
[27] = biological target: Sodium-dependent serotonin transporter (Homo sapiens) (UniProt P31645); assay: Binding affinity to human 5-HT transporter by radioligand binding assay; summary of the method: as §3
[28] = biological target: cAMP-dependent protein kinase catalytic subunit alpha (Homo sapiens) (UniProt P17612); assay: Inhibition of PRKACA (unknown origin)
[29] = biological target: T1, Pyruvate kinase PKM; assay: Activation of PKM2 in human Snu182 cells assessed as oxygen consumption rate at 10 uM after 18 hrs; assay type: cell-based; summary of the method: as §2
Target sequence in this assay (P14618 2-531 limits assumed): as above

[30] = biological target: Glycogen synthase kinase-3 beta (Homo sapiens) (UniProt P49841); assay: Inhibition of GSK3B (unknown origin)
[31] = biological target: Aurora kinase A (Homo sapiens) (UniProt O14965); assay: Inhibition of AURKA (unknown origin)
[32] = biological target: MAP kinase p38 (Homo sapiens) (UniProt O15264+Q15759+Q16539+P53778); assay: Inhibition of p38 (unknown origin); assay type: protein assay
[33] = system: SNU-449; assay: Antiproliferative activity against human SNU449 cells at 10 uM after 5 days; assay type: functional, cell-based; summary of the method: as §1
[34] = species: Homo sapiens; assay: Binding affinity to L-type calcium channel diltiazem binding site (unknown origin) by radioligand binding assay
[35] = system: HuH-1 (human); assay: Antiproliferative activity against human HuH1 cells at 10 uM after 5 days
[36] = biological target: Histamine H1 receptor (Homo sapiens) (UniProt P35367); assay: Binding affinity to human histamine H1 receptor by radioligand binding assay; summary of the method: as §3
[37] = biological target: Serine/threonine-protein kinase MARK1 (Homo sapiens) (UniProt Q9P0L2); assay: Inhibition of MARK1 (unknown origin)
[38] = biological target: Insulin receptor (Homo sapiens) (UniProt P06213); assay: Inhibition of INSR (unknown origin)
[39] = system: Salmonella typhimurium; assay: Genotoxicity in Salmonella typhimurium by Ames test; assay type: toxicity, organism-based; conditions: salmonella enterica subsp. enterica serovar typhimurium
[40] = biological target: Rho-associated protein kinase 1 (Homo sapiens) (UniProt Q13464); assay: Inhibition of ROCK1 (unknown origin)
[41] = biological target: Tyrosine-protein kinase BTK (Homo sapiens) (UniProt Q06187); assay: Inhibition of BTK (unknown origin)
Sequence of Tyrosine-protein kinase BTK (Homo sapiens) (Q06187 whole entry): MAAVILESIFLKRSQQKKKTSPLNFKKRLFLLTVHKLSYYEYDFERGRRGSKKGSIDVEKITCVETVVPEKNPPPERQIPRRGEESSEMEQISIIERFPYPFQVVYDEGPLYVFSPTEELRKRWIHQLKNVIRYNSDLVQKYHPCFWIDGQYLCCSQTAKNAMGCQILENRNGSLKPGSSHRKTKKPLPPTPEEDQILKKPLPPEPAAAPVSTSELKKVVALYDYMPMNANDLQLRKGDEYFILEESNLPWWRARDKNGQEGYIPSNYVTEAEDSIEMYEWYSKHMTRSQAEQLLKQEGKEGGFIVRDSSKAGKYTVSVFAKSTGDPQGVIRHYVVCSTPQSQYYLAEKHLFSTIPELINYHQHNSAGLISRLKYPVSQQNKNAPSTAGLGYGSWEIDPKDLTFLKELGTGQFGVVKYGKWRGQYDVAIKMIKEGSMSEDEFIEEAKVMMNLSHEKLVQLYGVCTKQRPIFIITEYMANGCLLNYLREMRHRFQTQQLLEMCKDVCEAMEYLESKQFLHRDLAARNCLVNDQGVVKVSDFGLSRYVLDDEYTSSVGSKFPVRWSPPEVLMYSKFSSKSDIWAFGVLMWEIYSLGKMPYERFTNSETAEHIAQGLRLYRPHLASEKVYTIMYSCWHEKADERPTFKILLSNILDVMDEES

Sequence of Rho-associated protein kinase 1 (Homo sapiens) (Q13464 2-1354 limits assumed): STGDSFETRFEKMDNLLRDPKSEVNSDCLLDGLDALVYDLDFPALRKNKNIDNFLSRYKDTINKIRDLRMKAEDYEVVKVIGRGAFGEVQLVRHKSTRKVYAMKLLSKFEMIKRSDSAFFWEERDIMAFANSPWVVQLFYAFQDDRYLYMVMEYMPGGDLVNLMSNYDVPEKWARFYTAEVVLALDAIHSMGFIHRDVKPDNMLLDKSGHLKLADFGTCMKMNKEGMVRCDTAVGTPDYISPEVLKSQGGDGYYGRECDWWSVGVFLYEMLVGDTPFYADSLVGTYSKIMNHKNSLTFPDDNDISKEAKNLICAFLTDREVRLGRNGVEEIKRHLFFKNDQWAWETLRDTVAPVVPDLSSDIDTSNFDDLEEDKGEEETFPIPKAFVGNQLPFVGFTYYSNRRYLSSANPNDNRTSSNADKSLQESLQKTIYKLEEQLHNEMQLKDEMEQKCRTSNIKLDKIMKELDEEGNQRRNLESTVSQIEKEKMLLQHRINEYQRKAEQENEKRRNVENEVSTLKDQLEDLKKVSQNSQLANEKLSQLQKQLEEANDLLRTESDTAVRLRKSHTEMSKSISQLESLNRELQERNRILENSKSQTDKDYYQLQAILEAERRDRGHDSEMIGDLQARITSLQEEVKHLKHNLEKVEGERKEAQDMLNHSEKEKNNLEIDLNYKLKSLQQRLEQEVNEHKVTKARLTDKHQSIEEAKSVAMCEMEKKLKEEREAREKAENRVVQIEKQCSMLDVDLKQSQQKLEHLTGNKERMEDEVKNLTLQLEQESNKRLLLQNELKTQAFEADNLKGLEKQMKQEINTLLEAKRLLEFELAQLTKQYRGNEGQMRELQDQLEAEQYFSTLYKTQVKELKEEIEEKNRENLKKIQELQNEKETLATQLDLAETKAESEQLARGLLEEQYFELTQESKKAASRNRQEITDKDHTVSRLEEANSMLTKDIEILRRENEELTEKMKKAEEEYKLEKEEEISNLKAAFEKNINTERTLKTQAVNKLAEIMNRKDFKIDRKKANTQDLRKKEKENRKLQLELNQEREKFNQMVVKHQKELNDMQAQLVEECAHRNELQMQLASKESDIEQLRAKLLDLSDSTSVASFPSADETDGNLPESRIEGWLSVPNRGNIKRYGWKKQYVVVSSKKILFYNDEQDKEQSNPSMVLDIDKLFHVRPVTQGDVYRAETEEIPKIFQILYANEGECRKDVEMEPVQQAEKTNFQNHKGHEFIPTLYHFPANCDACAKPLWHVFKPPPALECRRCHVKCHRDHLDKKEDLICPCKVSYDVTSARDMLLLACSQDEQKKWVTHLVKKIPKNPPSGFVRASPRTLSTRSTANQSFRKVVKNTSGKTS
Sequence of cGMP-inhibited 3',5'-cyclic phosphodiesterase 3B (Homo sapiens) (Q13370 whole entry, looked up): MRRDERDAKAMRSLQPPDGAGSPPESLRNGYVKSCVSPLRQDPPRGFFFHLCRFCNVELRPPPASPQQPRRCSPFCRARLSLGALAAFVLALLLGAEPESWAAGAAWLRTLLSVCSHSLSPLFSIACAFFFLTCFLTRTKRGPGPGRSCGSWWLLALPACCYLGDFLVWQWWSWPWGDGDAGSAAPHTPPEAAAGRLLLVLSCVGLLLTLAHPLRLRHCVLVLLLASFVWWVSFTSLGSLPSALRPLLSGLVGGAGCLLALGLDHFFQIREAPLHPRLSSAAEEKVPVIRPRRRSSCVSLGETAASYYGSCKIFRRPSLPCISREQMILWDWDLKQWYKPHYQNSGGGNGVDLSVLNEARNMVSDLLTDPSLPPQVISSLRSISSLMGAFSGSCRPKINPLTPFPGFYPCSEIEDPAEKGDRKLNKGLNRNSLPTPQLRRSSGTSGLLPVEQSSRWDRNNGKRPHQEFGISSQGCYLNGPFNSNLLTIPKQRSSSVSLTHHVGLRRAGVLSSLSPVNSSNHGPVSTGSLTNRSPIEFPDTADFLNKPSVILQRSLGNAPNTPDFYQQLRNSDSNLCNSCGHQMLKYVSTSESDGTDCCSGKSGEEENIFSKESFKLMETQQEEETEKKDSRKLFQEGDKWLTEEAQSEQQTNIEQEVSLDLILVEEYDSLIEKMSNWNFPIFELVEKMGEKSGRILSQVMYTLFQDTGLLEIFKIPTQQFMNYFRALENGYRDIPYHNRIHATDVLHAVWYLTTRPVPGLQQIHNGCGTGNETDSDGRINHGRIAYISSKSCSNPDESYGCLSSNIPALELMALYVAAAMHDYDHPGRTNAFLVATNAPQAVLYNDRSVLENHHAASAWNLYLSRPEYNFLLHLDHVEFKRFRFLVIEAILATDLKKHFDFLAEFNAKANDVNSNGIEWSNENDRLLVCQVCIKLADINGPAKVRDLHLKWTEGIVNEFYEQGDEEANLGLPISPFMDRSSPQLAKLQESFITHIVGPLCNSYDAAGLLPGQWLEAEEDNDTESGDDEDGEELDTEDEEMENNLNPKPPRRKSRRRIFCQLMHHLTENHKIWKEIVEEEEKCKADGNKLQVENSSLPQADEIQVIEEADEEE
Sequence of Cannabinoid receptor 1 (Homo sapiens) (P21554 whole entry): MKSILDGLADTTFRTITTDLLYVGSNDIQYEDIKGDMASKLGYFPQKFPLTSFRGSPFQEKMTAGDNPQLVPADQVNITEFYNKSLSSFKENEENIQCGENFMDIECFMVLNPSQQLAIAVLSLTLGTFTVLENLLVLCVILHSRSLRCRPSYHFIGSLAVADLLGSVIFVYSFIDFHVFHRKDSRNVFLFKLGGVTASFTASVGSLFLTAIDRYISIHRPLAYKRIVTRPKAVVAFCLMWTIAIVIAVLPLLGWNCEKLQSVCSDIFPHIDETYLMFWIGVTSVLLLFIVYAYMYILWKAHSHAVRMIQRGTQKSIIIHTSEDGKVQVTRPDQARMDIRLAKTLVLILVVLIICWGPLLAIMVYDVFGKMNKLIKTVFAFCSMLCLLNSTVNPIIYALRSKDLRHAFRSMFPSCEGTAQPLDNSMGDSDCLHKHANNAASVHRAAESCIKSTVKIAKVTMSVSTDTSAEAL
Sequence of Histamine H1 receptor (Homo sapiens) (P35367 whole entry): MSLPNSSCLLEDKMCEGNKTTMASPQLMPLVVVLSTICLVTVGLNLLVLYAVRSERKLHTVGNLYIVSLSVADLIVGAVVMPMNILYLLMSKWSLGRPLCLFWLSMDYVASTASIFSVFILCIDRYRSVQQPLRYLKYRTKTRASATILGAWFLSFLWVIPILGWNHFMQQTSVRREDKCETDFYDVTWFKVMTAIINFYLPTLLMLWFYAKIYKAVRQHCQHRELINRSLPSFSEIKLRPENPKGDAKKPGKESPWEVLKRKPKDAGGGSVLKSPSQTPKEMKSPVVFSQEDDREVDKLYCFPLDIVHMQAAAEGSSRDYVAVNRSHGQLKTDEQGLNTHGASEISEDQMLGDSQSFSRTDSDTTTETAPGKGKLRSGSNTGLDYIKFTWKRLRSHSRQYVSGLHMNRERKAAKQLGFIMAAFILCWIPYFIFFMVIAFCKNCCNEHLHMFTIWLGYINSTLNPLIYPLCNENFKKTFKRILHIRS

- microsomal CLint [1]: < 8 µL/min/mg
- Activity [3]: Active
- Activity [4]: inactive
- inhibition [5]: inactive
- max activation [6]: 198%
- Papp A→B [7]: 205 nm/s
- inhibition [8]: inactive
- inhibition [9]: inactive
- Activity [10]: 109%
- inhibition [11]: inactive
- Activity [13]: inactive
- inhibition [14]: inactive
- Activity [15]: inactive
- Activity [16]: inactive
- EC50 [17]: 0.07 µM
- inhibition [18]: inactive
- inhibition [19]: inactive
- Activity [20]: inactive
- Activity [21]: inactive
- inhibition [22]: inactive
- inhibition [23]: inactive
- inhibition [24]: inactive
- inhibition [25]: inactive
- inhibition [26]: inactive
- Activity [27]: inactive
- inhibition [28]: inactive
- Activity [29]: 101%
- inhibition [30]: inactive
- inhibition [31]: inactive
- inhibition [32]: inactive
- Activity [34]: inactive
- Activity [36]: inactive
- inhibition [37]: inactive
- inhibition [38]: inactive
- inhibition [40]: inactive
- inhibition [41]: inactive
Structure (SMILES): Cc1cccc2nc(Cn3cnc4ccccc43)cc(=O)n12
- Activity [2]: inactive
- Activity [12]: inactive
- Activity [33]: inactive
- Activity [35]: inactive
- Activity [39]: Non-toxic
